Test results: ChEMBL document CHEMBL1687727, “Distinct mode of interaction of a novel ketolide antibiotic that displays enhanced antimicrobial activity” (Antimicrob Agents Chemother, 2009)
Converted amounts (≈) assume the structure as drawn. The source made the active and inactive calls. The rule behind the calls is not given here.

Experiments:
[1] = tested on: Escherichia coli K-12; assay: Binding affinity to Escherichia coli K-12 70S ribosome Pi complex assessed as inhibition of AcPhe-puromycin synthesis at 5 uM after 2 mins by liquid scintillation counting
[2] = tested on: Nucleic Acid; assay: Binding affinity to Escherichia coli K-12 70S ribosome 23S rRNA assessed as enhancement of DMS-induced modification of 23S rRNA domain II at nucleotides A752 by primer extension analysis; assay type: nucleic-acid assay
Method in brief: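 70S ribosomes (50 pmol) activated 5 min at 37°C in 20 mM HEPES/KOH pH 7.8, 20 mM MgCl2, 300 mM KCl. Antibiotic added in the same buffer for 10 min at 37°C, then cooled on ice. DMS modification followed, then SDS/EDTA buffer, phenol/chloroform extraction and ethanol precipitation of rRNA. Repeated up to four times.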

[3] = tested on: Nucleic Acid; assay: Binding affinity to Escherichia coli K-12 70S ribosome 23S rRNA assessed as protection against CMCT-induced modification of 23S rRNA […] by primer extension analysis; assay type: nucleic-acid assay
[4] = tested on: Escherichia coli; assay: Antimicrobial activity against Escherichia coli TA531 harboring 23S rRNA A2058G mutant after 15 hrs; assay type: functional; settings: TA531, 15 h
Method in brief: (§1)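 E. coli TA531 lacking chromosomal rrn alleles and carrying plasmid-borne wild-type, A2058G or U2609C 23S rRNA. Grown overnight in LB with 100 μg/ml ampicillin, diluted and regrown. MIC was the lowest concentration arresting culture growth.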

[5] = tested on: Escherichia coli K-12; assay: Binding affinity to Escherichia coli K-12 70S ribosome Pi complex assessed as inhibition of AcPhe-puromycin synthesis at 10 uM after 2 mins by liquid scintillation counting
Method in brief: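 Pi complex: Ac[3H]Phe-tRNA bound at the P-site of MF-mRNA-programmed 70S ribosomes (0.3 μM ribosomes, 2.0 μM mRNA, 0.5 μM tRNA; buffer A, pH 7.6, 4.5 mM Mg2+; 37°C 15 min), free of unbound donor. Reacted with 1 mM puromycin at 37°C for 2 min, with or without 10 μM antibiotic. Duplicates.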

[6] = tested on: Nucleic Acid; assay: Binding affinity to Escherichia coli K-12 70S ribosome 23S rRNA U2609C mutant assessed as protection against DMS-induced modification of 23S rRNA domain V at nucleotides A2058 and A2059 by primer extension analysis
[7] = tested on: Nucleic Acid; assay: Binding affinity to Escherichia coli K-12 70S ribosome 23S rRNA assessed as protection against DMS-induced modification of 23S rRNA […] by primer extension analysis; assay type: nucleic-acid assay
[8] = tested on: Escherichia coli K-12; assay: Binding affinity to Escherichia coli K-12 Pi complex of 70S ribosome Pi complex U2609C mutant assessed as blockade of tylosin-induced inhibition of AcPhe-puromycin synthesis at 10 uM after 2 mins by liquid scintillation counting
Method in brief: (§2)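 Pi complexes were formed on ribosomes carrying the A2058G or U2609C mutation (Ac[3H]Phe-tRNA at the P-site of MF-mRNA-programmed 70S; buffer A). Complexes were pre-exposed to antibiotic (final 10 μM) at 37°C for 2 min, then tylosin was added (final 5 μM). They were then reacted with 1 mM puromycin at 37°C for 2 min to measure AcPhe-puromycin formation.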

[9] = tested on: Escherichia coli; assay: Antimicrobial activity against Escherichia coli TA531 harboring 23S rRNA U2609C mutant after 15 hrs; assay type: functional; settings: TA531, 15 h; method in brief: as §1
[10] = target: Bacterial 70S ribosome; assay: Displacement of [14C]-erythromycin from Escherichia coli K-12 70S ribosome after 10 mins by competitive binding assay
Method in brief: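 Tight-coupled 70S ribosomes (0.20 μM final) in buffer A (20 mM HEPES-KOH pH 7.6, 4.5 mM Mg acetate, 150 mM NH4 acetate, polyamines). [14C]-erythromycin held constant at 0.6 μM (150 dpm/pmol) with increasing unlabeled competitor, 10 min at 37°C. Mixture was diluted in cold buffer and filtered through cellulose nitrate, which was washed twice and counted. KD was derived from a competition binding equation.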

[11] = target: T1, Bacterial 70S ribosome (Bacteria) (UniProt P0A7V0+P60723+P0AG67+P0A7R5+P0A7R9+P0A7S3+P0A7S9+P0AG59+P0ADZ4+P0A7T3+P0AG63+P0A7T7+P0A7U3+P0A7U7+P68679+P0A7V3+P0A7V8+P0A7W1+P02358+P02359+P0A7W7+P0A7X3+P0A7J3+P0A7J7+P0AA10+P0ADY3+P02413+P0ADY7+P0AG44+P0C018+P0A7K6+P0A7L0+P0A7L3+P0AG48+P61175+P0ADZ0+P60624+P68919+P0A7L8+P0A7M2+P0A7M6+P60422+P0AG51+P0A7N1+P0A7M9+P0A7N4+P0A7N9+P0A7P5+P0A7Q1+Q2EEQ2+P0A7Q6+P60438+P62399+P0AG55+P0A7K2); assay: Inhibition of poly(U)-dependent synthesis of poly(Phe) using Escherichia coli K-12 70S ribosome at 20 uM after 30 mins by liquid scintillation counting
[12] = target: T1, Bacterial 70S ribosome (Bacteria); assay: Inhibition of poly(A)-dependent synthesis of poly(Lys) using Escherichia coli K-12 70S ribosome at 20 uM after 1 hr by liquid scintillation counting
Method in brief: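 Poly(A)-programmed tight-coupled 70S ribosomes (0.5 μM) were preincubated 10 min at 37°C with antibiotic in buffer A. The mix held [3H]lysine (3 nmol, 500 dpm/pmol), bulk E. coli tRNA, 3 mM ATP, 1.5 mM GTP, 5 mM acetyl phosphate and S-100 fraction. Incubated 1 h at 37°C, followed by hot TCA (with 0.25% sodium wolframate) precipitation onto glass fiber filters and scintillation counting.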

[13] = tested on: Escherichia coli; assay: Antimicrobial activity against chromosomal rrn allele deficient-Escherichia coli TA531 after 15 hrs; assay type: functional; settings: TA531, 15 h; method in brief: as §1
[14] = tested on: Nucleic Acid; assay: Binding affinity to Escherichia coli K-12 70S ribosome 23S rRNA A2062 mutant assessed as enhancement of DMS-induced modification of 23S rRNA domain V at nucleotides A2062 by primer extension analysis; assay type: nucleic-acid assay
[15] = target: T1, Bacterial 70S ribosome (Bacteria); assay: Inhibition of Ptase activity of Escherichia coli K-12 70S ribosome
[16] = tested on: Escherichia coli K-12; assay: Binding affinity to Escherichia coli K-12 70S ribosome Pi complex assessed as dissociation rate constant at 2 uM
[17] = tested on: Escherichia coli K-12; assay: Binding affinity to Escherichia coli K-12 Pi complex of 70S ribosome Pi complex A2058G mutant assessed as blockade of tylosin-induced inhibition of AcPhe-puromycin synthesis at 10 uM after 2 mins by liquid scintillation counting; method in brief: as §2
[18] = target: T1, Bacterial 70S ribosome (Bacteria); assay: Inhibition of tRNA binding to Escherichia coli K-12 70S ribosome
[19] = tested on: Escherichia coli K-12; assay: Inhibition of poly(U)-dependent synthesis of poly(Phe) using Escherichia coli K-12 70S ribosome A2058 mutant at 50 uM after 1 hr by liquid scintillation counting
[20] = tested on: Escherichia coli K-12; assay: Inhibition of poly(U)-dependent synthesis of poly(Phe) using Escherichia coli K-12 70S ribosome U2609C mutant at 50 uM after 1 hr by liquid scintillation counting
[21] = tested on: Nucleic Acid; assay: Binding affinity to Escherichia coli K-12 70S ribosome 23S rRNA A2062 mutant assessed as protection against DMS-induced modification of 23S rRNA domain II at nucleotides A752 and by primer extension analysis; assay type: nucleic-acid assay
[22] = target: T1, Bacterial 70S ribosome (Bacteria); assay: Inhibition of Escherichia coli K-12 70S ribosome dependent elongation factor G-dependent translocation

Row | Compound | Activity [3] | MIC [4] | Activity [6] | Activity [7] | Activity [8] | MIC [9] | Kd [10] | inhibition [11] | inhibition [12] | MIC [13] | also measured
1 | CC[C@H]1OC(=O)C[C@@H](O)[C@H](C)[C@@H](O[C@@H]2O[C@H](C)[C@@H](O[C@H]3C[C@@](C)(O)[C@@H](O)[C@H](C)O3)[C@H](N(C)C)[C@H]2O)[C@@H](CC=O)C[C@@H](C)C(=O)/C=C/C(C)=C/[C@@H]1CO[C@@H]1O[C@H](C)[C@@H](O)[C@@H](OC)[C@H]1OC | – | – | – | – | – | – | – | – | – | – | Activity [1]: Active
2 | CC[C@H]1OC(=O)[C@H](C)[C@@H](O[C@H]2C[C@@](C)(OC)[C@@H](O)[C@H](C)O2)[C@H](C)[C@@H](O[C@@H]2O[C@H](C)C[C@H](N(C)C)[C@H]2O)[C@](C)(O)C[C@@H](C)C(=O)[C@H](C)[C@@H](O)[C@]1(C)O [ERYTHROMYCIN] | inactive | > 500 µg/mL | Active | inactive | Active | 128 µg/mL (≈ 174 µM) | 15 nM | inactive | Active | 128 µg/mL (≈ 174 µM) | Activity [2]: Active; Activity [5]: inactive
3 | C[C@H]1C(=O)O[C@H](CCNC(=O)Cc2cccc(-c3ccco3)c2)[C@@]2(C)OC(=O)N[C@@H]2[C@@H](C)C(=O)[C@H](C)C[C@@](C)(O)[C@H](O[C@@H]2O[C@H](C)C[C@H](N(C)C)C2O)[C@@H](C)C1=O (stereo partly specified) [KOSAN-1325] | Active | > 250 µg/mL | Active | Active | Active | 8 µg/mL (≈ 10 µM) | 7.5 nM | inactive | Active | 8 µg/mL (≈ 10 µM) | Activity [14]: Active; inhibition [15]: inactive; Kdiss [16]: 5e-05 s⁻¹; Activity [17]: Active; inhibition [5]: inactive; inhibition [18]: inactive; inhibition [19]: inactive; inhibition [20]: Active; Activity [21]: Active; inhibition [22]: inactive
4 | CC[C@H]1OC(=O)[C@H](C)C(=O)[C@H](C)[C@@H](O[C@@H]2O[C@H](C)C[C@H](N(C)C)[C@H]2O)[C@](C)(OC)C[C@@H](C)C(=O)[C@H](C)[C@H]2N(CCCCn3cnc(-c4cccnc4)c3)C(=O)O[C@]12C [TELITHROMYCIN] | – | > 150 µg/mL | – | – | – | 64 µg/mL (≈ 78.8 µM) | – | – | – | 16 µg/mL (≈ 19.7 µM) | –
